Measurements of several laboratories.
Each line is one published result; the experiments were not run side by side.
Cell line: NCI-H23
Effect on: cell growth or viability

| Structure (SMILES) | test | conditions | quantity | result |
| --- | --- | --- | --- | --- |
| COc1ccc(C(=O)/C=C/c2cccc3ccccc23)cc1S(N)(=O)=O | SRB | 10 µM | inhibition | 120% |
| COc1cccc(Oc2ccccc2NC(=O)CNC(=O)c2cccc3ccccc23)c1 | SRB | 48 h | GI50 | 741 nM |
| c1ccc(-c2n(Cc3ccc4ccccc4c3)cc[n+]2Cc2ccc3ccccc3c2)cc1 | SRB |  | TGI | 2350 nM |
| COc1ccc(C(=O)/C=C/c2ccc3c(c2)OCCO3)cc1S(N)(=O)=O | SRB | 10 µM | inhibition | 27% |
| O=C(/C=C/c1ccc2c(=O)n(CC3CCCCC3)cnc2c1)NO | SRB | 48 h | IC50 | 2290 nM |
| COc1ccc(C(=O)/C=C/c2ccc3ccccc3c2)cc1S(N)(=O)=O | SRB | 10 µM | inhibition | 124% |
| Cc1cc(C)n(C(=S)[S][Au][PH](CCCCCC[PH]([Au][S]C(=S)n2nc(C)cc2C)(c2ccccc2)c2ccccc2)(c2ccccc2)c2ccccc2)n1 | SRB |  | GI50 | 1540 nM |
| O=C(/C=C/c1ccc2c(=O)n(CCO)cnc2c1)NO | SRB | 48 h | IC50 | 4200 nM |
| C[C@]12CC[C@@H]3c4ccc(O)cc4CC[C@H]3[C@@H]1CC[C@@H]2O | ATP luminescence | 72 h | EC90 | 78500 nM |
| CCCCc1n(Cc2ccc3ccccc3n2)cc[n+]1Cc1ccc2ccccc2n1 | SRB |  | TGI | 7270 nM |
| O=C1Nc2ccccc2C1=NNc1nnc2n1N=C(c1ccccc1)CS2 | SRB | 10 µM | inhibition | 31% |
| COc1ccc(-c2ccc(-c3ccc(C(=N)N)nc3)s2)cc1Cl | SRB |  | GI50 | 1800 nM |
| CCc1n(Cc2ccc3ccccc3n2)cc[n+]1Cc1ccc2ccccc2n1 | SRB |  | GI50 | 257 nM |
| COc1ccc(C(=O)/C=C/c2cc3c(cc2Br)OCO3)cc1S(N)(=O)=O | SRB | 48 h | GI50 | 4300 nM |
| CCc1n(Cc2ccc3ccccc3n2)cc[n+]1Cc1ccc2ccccc2c1 | SRB |  | TGI | 3230 nM |
| COc1ccc(C(=O)/C=C/c2cccc(Br)c2)cc1S(N)(=O)=O | SRB | 10 µM | inhibition | 166% |
| O=C1NCCc2[nH]c(-c3ccncc3)cc21 |  |  | IC50 | > 10000 nM |
